Calls of active or inactive are those of the source.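 The calls were made as follows: active = compounds cutting cell ATP light whose fitted AC50 is at most double the top dose tried; inconclusive = flat moderate signal loss, or an unreliable curve fit; inactive = the rest.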
Key:
[1] = ldlA[mSR-BI] cell viability loss – CellTiter-Glo luminescence, 24 h, dry powder, set 5, cytotoxicity control for SR-BI HDL uptake inhibitor project, dose response (AID 602126); settings: ldlA[mSR-BI] CHO cells viability, CellTiter-Glo ATP luminescence, 24 h
Method in brief: (§1)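 Detection: luminescence of cellular ATP via CellTiter-Glo luciferase reagent; test system: ldlA[mSR-BI] cells; read-out: IC50 of cell viability from ATP-dependent luminescence; schedule: 24 h compound exposure at 37 °C, then 10 min with detection reagent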

[2] = system: ldlA[mSR-BI] CHO cells viability, CellTiter-Glo ATP luminescence, 24 h; experiment: as above
Method in brief: as §1

## C[C@H]1CN([C@@H](C)CO)C(=O)c2cccc(NC(=O)Nc3ccccc3)c2O[C@@H]1CN(C)Cc1ccc(Cl)c(Cl)c1
[1]; at 35 µM (top of the series)
  activity change, negative = cytotoxicity: -98.2% (inactive)

## CCC(=O)N1CCc2cc(-c3csc(NC(=O)c4cc5cccnc5o4)n3)ccc21
[1]; at 35 µM (top of the series)
  activity change, negative = cytotoxicity: -0.539% (inactive)

## C[C@H](CO)N1C[C@H](C)[C@H](CN(C)S(=O)(=O)c2ccc(F)cc2)Oc2ccc(NC(=O)CCC(F)(F)F)cc2C1=O
[1]; at 35 µM (top of the series)
  activity change, negative = cytotoxicity: -2.53% (inactive)

## CC(C(=O)NC1CCCC1)N(C(=O)Cn1nnc(-c2ccccc2F)n1)C1CCCCC1 (centres undefined)
[1]; at 35 µM (top of the series)
  activity change, negative = cytotoxicity: -27.4% (inactive)

## C[C@H](CO)N1C[C@H](C)[C@H](CN(C)S(=O)(=O)c2ccc(Cl)cc2)Oc2ccc(NC(=O)Cc3cn(C)c4ccccc34)cc2C1=O
[1]; at 35 µM (top of the series)
  activity change, negative = cytotoxicity: -19.4% (inactive)

## C[C@@H]1CN([C@H](C)CO)C(=O)c2cc(NC(=O)Cc3cn(C)c4ccccc34)ccc2O[C@H]1CN(C)S(=O)(=O)c1ccc(F)cc1
[1]; at 35 µM (top of the series)
  activity change, negative = cytotoxicity: -29.1% (inactive)

## CCC(=O)N1CCc2cc(-c3csc(/N=C(/OC)c4cc(OC)cc(OC)c4)n3)ccc21
[1]; at 35 µM (top of the series)
  activity change, negative = cytotoxicity: -10.7% (inactive)

## C[C@@H]1CN([C@H](C)CO)C(=O)c2cc(NC(=O)Cc3cn(C)c4ccccc34)ccc2O[C@H]1CN(C)C(=O)Nc1ccc(F)cc1
[1]; at 35 µM (top of the series)
  activity change, negative = cytotoxicity: -8.77% (inactive)

## CC(C(=O)NC1CCCC1)N(C(=O)Cn1nnc(-c2ccc3c(c2)OCO3)n1)C1CCOCC1 (centres undefined)
[1]; at 35 µM (top of the series)
  activity change, negative = cytotoxicity: -7.76% (inactive)

## CC(C(=O)NC1CCCC1)N(C(=O)Cn1nnc(-c2ccccc2Cl)n1)C1CCCCC1 (centres undefined)
[1]; at 35 µM (top of the series)
  activity change, negative = cytotoxicity: -11.7% (inactive)

## C[C@H](CO)N1C[C@H](C)[C@H](CN(C)S(=O)(=O)c2ccc(F)cc2)Oc2ccc(NS(C)(=O)=O)cc2C1=O
[1]; at 35 µM (top of the series)
  activity change, negative = cytotoxicity: 11.2% (inactive)

## COc1ccc(-c2nnn(CC(=O)N(C3CCCCC3)C(C)C(=O)NC3CCCC3)n2)cc1OC (centres undefined)
[1]; at 35 µM (top of the series)
  activity change, negative = cytotoxicity: -8.68% (inactive)

## COc1ccc(-c2nnn(CC(=O)N(C3CCCCC3)C(C)C(=O)NC3CC3)n2)cc1OC (centres undefined)
[1]; at 35 µM (top of the series)
  activity change, negative = cytotoxicity: -10.4% (inactive)

## C[C@H]1CN([C@@H](C)CO)C(=O)c2cccc(NC(=O)Nc3ccccc3)c2O[C@@H]1CN(C)S(C)(=O)=O
[1]; at 35 µM (top of the series)
  activity change, negative = cytotoxicity: 1.04% (inactive)

## CCOC(=O)Nc1cccc(NC(=O)c2cc(OC)cc(OC)c2)c1
[1]; at 35 µM (top of the series)
  activity change, negative = cytotoxicity: -19.4% (inactive)

## C[C@@H]1CN([C@@H](C)CO)C(=O)c2cc(NC(=O)Cc3cn(C)c4ccccc34)ccc2O[C@H]1CN(C)S(=O)(=O)c1ccc(F)cc1
[1]; at 35 µM (top of the series)
  activity change, negative = cytotoxicity: -9.34% (inactive)

## C[C@H](CO)N1C[C@H](C)[C@@H](CN(C)S(=O)(=O)c2ccc(F)cc2)Oc2ccc(NC(=O)Cc3cn(C)c4ccccc34)cc2C1=O
[1]; at 35 µM (top of the series)
  activity change, negative = cytotoxicity: -14% (inactive)

## Nc1ccc(C(=O)Nc2ccc(-c3nc4ccc(NC(=O)c5ccc(N)cc5)cc4[nH]3)cc2)cc1
[1]; at 35 µM (top of the series)
  activity change, negative = cytotoxicity: -13.9% (inactive)

## CC(C(=O)NC1CCCC1)N(C(=O)Cn1nnc(-c2ccc(F)cc2)n1)C1CCCCC1 (centres undefined)
[1]; at 35 µM (top of the series)
  activity change, negative = cytotoxicity: -24.9% (inactive)

## C[C@H]1CN([C@@H](C)CO)C(=O)c2cccc(NC(=O)Nc3ccccc3)c2O[C@@H]1CN(C)Cc1ccc(C(F)(F)F)cc1
[1]; at 35 µM (top of the series)
  activity change, negative = cytotoxicity: -30.4% (inactive)

## CCC(=O)N1CCc2cc(-c3csc(NC(=O)C4CCCC4)n3)ccc21
[1]; at 35 µM (top of the series)
  activity change, negative = cytotoxicity: 0.408% (inactive)

## O=C(Nc1ccc(-c2nc3ccc(NC(=O)c4ccccc4[N+](=O)[O-])cc3[nH]2)cc1)c1ccccc1[N+](=O)[O-]
[1]; at 35 µM (top of the series)
  activity change, negative = cytotoxicity: -15.1% (inactive)

## Cc1ccc(-c2nnn(CC(=O)N(C3CCCCC3)C(C)C(=O)NC3CCCC3)n2)cc1 (centres undefined)
[1]; at 35 µM (top of the series)
  activity change, negative = cytotoxicity: -2.67% (inactive)

## CCC(=O)N1CCc2cc(-c3csc(NC(=O)c4cocn4)n3)ccc21
[1]; at 35 µM (top of the series)
  activity change, negative = cytotoxicity: -6.6% (inactive)

## C[C@H]1CN([C@@H](C)CO)C(=O)c2cc(NC(=O)Cc3cn(C)c4ccccc34)ccc2O[C@H]1CN(C)S(=O)(=O)c1ccc(F)cc1
[1]; at 30 µM (top of the series)
  activity change, negative = cytotoxicity: -19.8% (inactive)

## COc1cccc(-c2nnn(CC(=O)N(C3CCCCC3)C(C)C(=O)NC3CCCC3)n2)c1 (centres undefined)
[1]; at 35 µM (top of the series)
  activity change, negative = cytotoxicity: -12.4% (inactive)

## C[C@@H]1CN([C@H](C)CO)C(=O)c2cc(NC(=O)Cc3cn(C)c4ccccc34)ccc2O[C@H]1CN(C)S(C)(=O)=O
[1]; at 35 µM (top of the series)
  activity change, negative = cytotoxicity: -4.54% (inactive)

## CC(C)OCCCNC(=O)c1ccc(C2SCC(=O)N2Cc2ccco2)cc1 (centres undefined)
[1]; at 35 µM (top of the series)
  activity change, negative = cytotoxicity: -15.7% (inactive)

## CC(C)(C)NC(=O)N1CCN(c2ncccc2C(F)(F)F)CC1
[1]; at 35 µM (top of the series)
  activity change, negative = cytotoxicity: -9.57% (inactive)

## CCC(=O)Nc1ccc(-c2csc(NC(=O)c3ccco3)n2)cc1
[1]; at 35 µM (top of the series)
  activity change, negative = cytotoxicity: -1.37% (inactive)

## CC(OC(=O)c1cccc(NS(C)(=O)=O)c1)C(=O)Nc1ccc(N2CCOCC2)cc1 (centres undefined)
[1]; at 35 µM (top of the series)
  activity change, negative = cytotoxicity: -6.16% (inactive)

## C[C@H](CO)N1C[C@H](C)[C@H](CN(C)S(=O)(=O)c2ccc(F)cc2)Oc2ccc(NC(=O)Cc3cn(C)c4ccccc34)cc2C1=O
[2]
  AC50: > 70 µM (inactive)

## O=C(Nc1nc(-c2ccc3c(c2)CCN3)cs1)c1ccco1
[2]
  AC50: > 70 µM (inactive)

## CC(C(=O)NC1CCCC1)N(C(=O)Cn1nnc(-c2ccc(Cl)cc2)n1)C1CCCCC1 (centres undefined)
[2]
  AC50: > 70 µM (inactive)

## CCc1cc2cc3c(cc2nc1SCC(=O)OC(C)C)OCO3
[2]
  AC50: > 70 µM (inactive)

## CC(C(=O)NC1CCCC1)N(C(=O)Cn1nnc(-c2ccc3c(c2)OC(F)(F)O3)n1)C1CCCCC1 (centres undefined)
[2]
  AC50: 55.2 µM

## Cc1ccccc1NC(=O)NCC1CCN(c2ccc(S(=O)(=O)N3CCOCC3)cc2)CC1
[2]
  AC50: 58.3 µM

## COc1ccc(-c2nc(CC(=O)N(C3CCCCC3)C(C)C(=O)NC3CCCC3)cs2)cc1OC (centres undefined)
[2]
  AC50: 67 µM

## CCOC(=O)N1CCC(NC(=O)c2ccc3c(c2)N(Cc2ccc(F)cc2)CCS3)CC1
[2]
  AC50: 65.5 µM

## O=C(Nc1ccc(Cl)cc1C(=O)c1ccc(Cl)cc1)c1cc(Br)ccc1NS(=O)(=O)c1ccc(Cl)cc1
[2]
  AC50: 4.98 µM

## C[C@@H]1CN([C@H](C)CO)C(=O)c2cc(NC(=O)Cc3cn(C)c4ccccc34)ccc2O[C@H]1CN(C)S(=O)(=O)c1ccccc1
[2]
  AC50: 49.8 µM

## COc1ccc([C@H]2CC(=O)C=C(c3cccc4c3sc3ccccc34)C2)cc1OC
[2]
  AC50: > 70 µM (inactive)

## Cc1cc(SC(C)C(=O)Nc2ncc(Cl)cc2Cl)nc2ccccc12 (centres undefined)
[2]
  AC50: 35.1 µM

## O=C(Nc1ccc(-c2nc3ccc(NC(=O)c4ccccc4)cc3[nH]2)cc1)c1ccccc1
[2]
  AC50: 2.63 µM

## CCCN1CCc2cc(-c3csc(NC(=O)c4cc(OC)cc(OC)c4)n3)ccc21
[2]
  AC50: > 70 µM (inactive)

## CCC(=O)N1CCc2cc(-c3csc(NC(=O)c4ccco4)n3)ccc21
[2]
  AC50: > 70 µM (inactive)

## CCC(=O)N1CCc2cc(-c3csc(N(C)C(=O)c4cc(OC)cc(OC)c4)n3)ccc21
[2]
  AC50: 15.1 µM

## CCOc1ccccc1/C=C/c1onc(C)c1S(=O)(=O)N1CCC(C(=O)NC(C)(C)C)CC1
[2]
  AC50: > 70 µM (inactive)

## CCC(=O)N1CCc2cc(-c3csc(NC(=O)c4cc(OC)cc(OC)c4)n3)ccc21
[2]
  AC50: > 70 µM (inactive)

## CC(C)C(=O)N1CCc2cc(-c3csc(NC(=O)c4ccco4)n3)ccc21
[2]
  AC50: > 70 µM (inactive)

## CCC(=O)N1CCc2cc(-c3csc(NC(=O)c4cc(OC)c(OC)c(OC)c4)n3)ccc21
[2]
  AC50: > 70 µM (inactive)

## Cc1cc(C)n(CC(=O)NC2CCCc3c2cnn3-c2ccc(C)c(C)c2)n1 (centres undefined)
[2]
  AC50: > 70 µM (inactive)

## N#Cc1sc2nc(C3CC3)cc(-c3ccc(Cl)cc3)c2c1N
[2]
  AC50: 63.1 µM

## O=C(Nc1ccc(-c2nc3cc(NC(=O)c4ccccc4[N+](=O)[O-])ccc3o2)cc1)c1ccccc1[N+](=O)[O-]
[2]
  AC50: 36.3 µM

## CCC(=O)Nc1ccc(-c2csc(NC(=O)c3cccc(OC)c3)n2)cc1
[2]
  AC50: > 70 µM (inactive)

## COc1cc(OC)cc(C(=O)Nc2nc(-c3ccc4c(c3)CCN4C(=O)OC(C)(C)C)cs2)c1
[2]
  AC50: > 70 µM (inactive)

## C[C@H](CO)N1C[C@H](C)[C@@H](CN(C)S(=O)(=O)c2ccc(Cl)cc2)Oc2ccc(NC(=O)Cc3cn(C)c4ccccc34)cc2C1=O
[2]
  AC50: > 70 µM (inactive)

## CS(=O)(=O)N1CCc2cc(-c3csc(NC(=O)c4ccco4)n3)ccc21
[2]
  AC50: > 70 µM (inactive)

## C[C@H]1CN([C@@H](C)CO)C(=O)c2cccc(N(C)C)c2O[C@@H]1CN(C)Cc1ccc(Cl)c(Cl)c1
[2]
  AC50: > 70 µM (inactive)

## C[C@H]1CN([C@@H](C)CO)C(=O)c2cc(NC(=O)Cc3cn(C)c4ccccc34)ccc2O[C@@H]1CN(C)S(=O)(=O)c1ccc(Cl)cc1
[2]
  AC50: > 70 µM (inactive)

## COc1ccc(OC)c(CCNC(=O)c2ccc3c(c2)N(Cc2ccc(F)cc2)CCS3)c1
[2]
  AC50: > 70 µM (inactive)

## O=C(Nc1cc(Cl)ccc1Cl)c1cc(Cl)ccc1NS(=O)(=O)c1ccc(Cl)c([N+](=O)[O-])c1
[2]
  AC50: 17.3 µM

## CCC(=O)N1CCc2cc(-c3csc(NC(=O)c4cccs4)n3)ccc21
[2]
  AC50: 64.4 µM

## CCn1c(COc2c(C)cccc2C)nnc1SCC(=O)N1CCN(c2ccccc2)CC1
[2]
  AC50: 65.2 µM

## COc1ccc(-c2nnn(CC(=O)N(C3CCCCC3)C(C)(C)C(=O)NC3CCCC3)n2)cc1OC
[2]
  AC50: > 70 µM (inactive)

## CC(C(=O)NC1CCCC1)N(C(=O)Cn1nnc(-c2ccc3c(c2)OCO3)n1)C1CCCCC1 (centres undefined)
[2]
  AC50: 53 µM

## C=CCN1CCc2cc(-c3csc(NC(=O)c4ccco4)n3)ccc21
[2]
  AC50: 57.7 µM

## O=C(Nc1ccccc1Cl)c1ccccc1NS(=O)(=O)c1ccccc1
[2]
  AC50: 37.2 µM

## COc1cc(OC)cc(C(=O)Nc2nc(-c3ccc4c(c3)CCN4C(C)=O)cs2)c1
[2]
  AC50: > 70 µM (inactive)

## C[C@@H]1CN([C@H](C)CO)C(=O)c2cc(NC(=O)Cc3cn(C)c4ccccc34)ccc2O[C@@H]1CN(C)S(=O)(=O)c1ccc(F)cc1
[2]
  AC50: 50.8 µM

## CCc1sc(N2C(=O)C3C4CCC(C4=C(C)C)C3C2=O)nc1-c1ccccc1 (centres undefined)
[2]
  AC50: > 70 µM (inactive)

## O=C(Nc1ccc(-c2nc3cc(NC(=O)c4ccccc4Cl)ccc3o2)cc1)c1ccccc1Cl
[2]
  AC50: 43.9 µM

## C[C@H]1CN([C@@H](C)CO)C(=O)c2cc(NC(=O)Nc3ccccc3)ccc2O[C@@H]1CN(C)Cc1ccc(Cl)c(Cl)c1
[2]
  AC50: 57 µM

## COC(=O)N1CCc2cc(-c3csc(NC(=O)c4cc(OC)cc(OC)c4)n3)ccc21
[2]
  AC50: > 70 µM (inactive)
